Results as given in ChEMBL document CHEMBL1126621 (J Med Chem, 1993).
Bridge positions count the residues as written; N and C are the ends. Square brackets hold non-standard residues; d marks the D form. Peptide text beside a SMILES is read from it. Pen = CC(C)(S)[C@H](N)C(=O)O

Assays:
[1] = Relative affinity for delta and kappa opioid receptors of guinea pig brain homogenate; conditions: Cavia porcellus
[2] = molecular target: Delta-type opioid receptor (Mus musculus, UniProt P32300); test: Inhibition of delta-selective antagonist binding to opioid receptor of mouse vas dferens
How it was run: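 Mouse vas deferens at 500 mg tension in Mg-free Krebs, 37 °C, 95% O2/5% CO2. Field-stimulated with 2-ms supramaximal pulses; isometric contractions recorded. Cumulative concentration-response. At least 2 assays in duplicate.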

[3] = molecular target: T1, Kappa-type opioid receptor (Cavia porcellus, UniProt P41144); test: (§1) Inhibition of [3H]U-69593 binding to kappa opioid receptor of guinea pig brain homogenate
How it was run: (§2)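 Adult male Hartley guinea pig whole-brain membranes in 50 mM Tris-HCl pH 7.4, preincubated 25 °C 30 min to strip endogenous peptides. Assay buffer: Tris with BSA, bestatin, bacitracin, captopril, PMSF. Ten concentrations over 800-fold range, duplicate tubes. 10 μM naltrexone defined nonspecific binding. 25 °C for 3 h, then PEI-treated GF/B filtration and scintillation counting. One/two-site nonlinear regression or logistic fit. ≥3 independent runs, mean ± SEM.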

Mu-type opioid receptor = Mu-type opioid receptor (Cavia porcellus, UniProt P97266); test: Inhibition of [3H]PL-17 binding to mu opioid receptor of guinea pig brain homogenate
[4] = molecular target: T1, Kappa-type opioid receptor; test: as §1; remark: listed apart in the source
How it was run: as §2, with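 “PMSF. Radioligand: [3H]DPDPE 1.0 nM (δ) or [3H]U-69,593 0.75 nM (κ).” for “PMSF.”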

Chain of Mu-type opioid receptor (P97266 whole entry): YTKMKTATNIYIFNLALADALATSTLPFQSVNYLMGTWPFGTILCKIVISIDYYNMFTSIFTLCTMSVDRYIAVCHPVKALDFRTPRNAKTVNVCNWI
Chain of Delta-type opioid receptor (P32300 whole entry): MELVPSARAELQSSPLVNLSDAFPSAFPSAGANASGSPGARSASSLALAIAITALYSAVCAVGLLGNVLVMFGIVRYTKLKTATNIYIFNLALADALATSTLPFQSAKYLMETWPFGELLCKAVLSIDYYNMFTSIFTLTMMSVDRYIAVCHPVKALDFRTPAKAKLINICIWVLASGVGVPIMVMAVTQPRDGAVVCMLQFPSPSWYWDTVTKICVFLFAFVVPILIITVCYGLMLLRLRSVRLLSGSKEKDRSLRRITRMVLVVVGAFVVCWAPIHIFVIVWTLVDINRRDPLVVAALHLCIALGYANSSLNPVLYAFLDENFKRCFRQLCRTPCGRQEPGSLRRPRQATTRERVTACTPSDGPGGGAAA
T1 sequence (P41144 whole entry): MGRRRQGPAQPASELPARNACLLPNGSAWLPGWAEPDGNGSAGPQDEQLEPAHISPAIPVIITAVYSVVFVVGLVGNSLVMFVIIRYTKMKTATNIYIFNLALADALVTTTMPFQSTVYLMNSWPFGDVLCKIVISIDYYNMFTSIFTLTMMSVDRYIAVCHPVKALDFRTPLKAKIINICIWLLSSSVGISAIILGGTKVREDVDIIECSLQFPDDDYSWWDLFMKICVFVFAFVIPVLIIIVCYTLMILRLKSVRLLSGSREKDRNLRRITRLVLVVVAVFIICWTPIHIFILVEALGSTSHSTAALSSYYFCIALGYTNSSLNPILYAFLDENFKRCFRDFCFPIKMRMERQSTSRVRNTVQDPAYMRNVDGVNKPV

Structure (SMILES)	Selectivity [1]	IC50 [2] [nM]	IC50 [3] [nM]	IC50 (Mu-type opioid receptor) [nM]	IC50 [4] [nM]
CC[C@H](C)[C@@H]1NC(=O)[C@@H](CCCN=C(N)N)NC(=O)[C@H](CCCN=C(N)N)NC(=O)[C@H](NC(=O)[C@H](Cc2ccccc2)NC(=O)CNC(=O)CNC(=O)[C@@H](N)Cc2ccc(O)cc2)CSSC[C@H](C(=O)N[C@@H](CCCCN)C(=O)O)NC(=O)[C@@H](CCCN=C(N)N)NC1=O	139	–	–	–	–
CC[C@H](C)[C@H]1NC(=O)[C@H](CCCN=C(N)N)NC(=O)[C@@H](CCCN=C(N)N)NC(=O)[C@H](NC(=O)[C@H](Cc2ccccc2)NC(=O)CNC(=O)CNC(=O)[C@@H](N)Cc2ccc(O)cc2)C(C)(C)SSC[C@H](C(=O)O)NC(=O)[C@H]2CCCN2C(=O)[C@H](CCCN=C(N)N)NC1=O	165	–	–	–	–
CC[C@H](C)[C@@H]1NC(=O)[C@H](CCCN=C(N)N)NC(=O)[C@H](CCCN=C(N)N)NC(=O)[C@@H](NC(=O)[C@H](Cc2ccccc2)NC(=O)CNC(=O)[C@@H](C)NC(=O)[C@@H](N)Cc2ccc(O)cc2)CSSC[C@@H](C(N)=O)NC(=O)[C@@H]2CCCN2C(=O)[C@H](CCCN=C(N)N)NC1=O	–	> 6000	81.2	9.69	–
CC(C)C[C@H](NC(=O)[C@H](Cc1ccccc1)NC(=O)CNC(=O)CNC(=O)[C@@H](N)Cc1ccc(O)cc1)C(=O)N[C@@H](CCCN=C(N)N)C(=O)N[C@@H](CCCN=C(N)N)C(=O)N[C@H]1CSSC[C@H](C(N)=O)NC(=O)[C@H](CC(C)C)NC(=O)[C@H](CCCCN)NC(=O)[C@@H]2CCCN2C(=O)[C@H](CCCN=C(N)N)NC1=O	–	9.17	0.035	0.38	–
CC[C@H](C)[C@H]1NC(=O)[C@H](CCCN=C(N)N)NC(=O)[C@@H](CCCN=C(N)N)NC(=O)[C@H](NC(=O)[C@H](Cc2ccccc2)NC(=O)CNC(=O)CNC(=O)[C@@H](N)Cc2ccccc2)CSSC[C@H](C(=O)O)NC(=O)[C@H]2CCCN2C(=O)[C@H](CCCN=C(N)N)NC1=O	26	–	–	–	–
CC[C@H](C)[C@@H]1NC(=O)[C@H](CCCN=C(N)N)NC(=O)[C@H](CCCN=C(N)N)NC(=O)[C@@H](NC(=O)[C@H](Cc2ccccc2)NC(=O)CNC(=O)CNC(=O)[C@@H](N)Cc2ccc(O)cc2)CSSC[C@@H](C(=O)N2CCC[C@H]2C(=O)N[C@@H](CCCCN)C(N)=O)NC1=O (H-YGGFCRRICPK-NH2; disulfide 5-9)	–	> 3000	0.868	6.43	–
CC[C@H](C)[C@H]1NC(=O)[C@H](CCCN=C(N)N)NC(=O)[C@@H](CCCN=C(N)N)NC(=O)[C@H](NC(=O)[C@H](Cc2ccccc2)NC(=O)CNC(=O)CNC(=O)[C@@H](N)Cc2ccc(O)cc2)CSSC[C@H](C(=O)N[C@H](CCCN=C(N)N)C(=O)N[C@H](CCCCN)C(=O)O)NC1=O	43	–	–	–	–
CC[C@H](C)[C@H]1NC(=O)[C@H](CCCN=C(N)N)NC(=O)[C@@H](NC(=O)[C@H](CC(C)C)NC(=O)[C@H](Cc2ccccc2)NC(=O)CNC(=O)CNC(=O)[C@@H](N)Cc2ccc(O)cc2)CSSC[C@@H](C(=O)N[C@@H](CCCCN)C(=O)O)NC(=O)[C@H](CCCN=C(N)N)NC1=O	10	–	–	–	–
CC(C)C[C@H](NC(=O)[C@H](Cc1ccccc1)NC(=O)CNC(=O)CNC(=O)[C@@H](N)Cc1ccc(O)cc1)C(=O)N[C@@H](CCCN=C(N)N)C(=O)N[C@@H](CCCN=C(N)N)C(=O)N[C@H]1CSSC[C@H](C(=O)O)NC(=O)[C@@H](CC(C)C)NC(=O)[C@H](CCCCN)NC(=O)[C@H]2CCCN2C(=O)[C@H](CCCN=C(N)N)NC1=O	55	–	–	–	–
CC[C@H](C)[C@H]1NC(=O)[C@H](CCCN=C(N)N)NC(=O)[C@@H](CCCN=C(N)N)NC(=O)[C@H](NC(=O)[C@H](Cc2ccccc2)NC(=O)CNC(=O)[C@@H](C)NC(=O)[C@@H](N)Cc2ccc(O)cc2)CSSC[C@H](C(=O)O)NC(=O)[C@H]2CCCN2C(=O)[C@H](CCCN=C(N)N)NC1=O	1.3	–	–	–	–
CC(C)C[C@H](NC(=O)[C@H](Cc1ccccc1)NC(=O)CNC(=O)CNC(=O)[C@@H](N)Cc1ccc(O)cc1)C(=O)N[C@@H](CCCNC(=N)N)C(=O)N[C@@H](CCCNC(=N)N)C(=O)N[C@@H]1CSSC[C@H](C(=O)N[C@@H](CCCCN)C(N)=O)NC(=O)[C@H](CCCCN)NC(=O)[C@@H]2CCCN2C(=O)[C@H](CCCNC(=N)N)NC1=O	–	25.3	0.116	0.674	–
CC[C@H](C)[C@H]1NC(=O)[C@H](CCCN=C(N)N)NC(=O)[C@@H](CCCN=C(N)N)NC(=O)[C@H](NC(=O)[C@H](Cc2ccccc2)NC(=O)CNC(=O)CNC(=O)[C@@H](N)Cc2ccc(O)cc2)CSSC[C@H](C(=O)O)NC(=O)[C@@H](CC(C)C)NC(=O)[C@H](CCCCN)NC(=O)C2CCCN2C(=O)[C@H](CCCN=C(N)N)NC1=O (stereo in doubt)	46	–	–	–	–
CC[C@H](C)[C@@H]1NC(=O)[C@H](CCCN=C(N)N)NC(=O)[C@H](CCCN=C(N)N)NC(=O)[C@@H](NC(=O)[C@H](Cc2ccccc2)NC(=O)CNC(=O)CNC(=O)[C@@H](N)Cc2ccc(O)cc2)CSSC[C@@H](C(=O)N[C@@H](CCCN=C(N)N)C(=O)N[C@@H](CCCCN)C(N)=O)NC1=O (H-YGGFCRRICRK-NH2; disulfide 5-9)	–	6260	–	5.81	0.42
CC[C@H](C)[C@@H]1NC(=O)[C@H](CCCNC(=N)N)NC(=O)[C@@H](NC(=O)[C@H](CC(C)C)NC(=O)[C@H](Cc2ccccc2)NC(=O)CNC(=O)CNC(=O)[C@@H](N)Cc2ccc(O)cc2)CSSC[C@@H](C(=O)N[C@@H](CCCCN)C(N)=O)NC(=O)[C@H](CCCNC(=N)N)NC1=O (H-YGGFLCRIRCK-NH2; disulfide 6-10)	–	92.6	0.047	0.091	–
CC[C@H](C)[C@H]1NC(=O)[C@H](CCCN=C(N)N)NC(=O)[C@@H](CCCN=C(N)N)NC(=O)[C@H](NC(=O)[C@H](Cc2ccccc2)NC(=O)CNC(=O)CNC(=O)[C@@H](N)Cc2ccc(O)cc2)CSSC[C@H](C(=O)N2CCC[C@@H]2C(=O)N[C@H](CCCCN)C(=O)O)NC1=O	36	–	–	–	–
CC[C@H](C)[C@@H]1NC(=O)[C@H](CCCN=C(N)N)NC(=O)[C@H](CCCN=C(N)N)NC(=O)[C@@H](NC(=O)[C@H](Cc2ccccc2)NC(=O)CNC(=O)CNC(=O)[C@@H](N)Cc2ccc(O)cc2)C(C)(C)SSC[C@@H](C(N)=O)NC(=O)[C@@H]2CCCN2C(=O)[C@H](CCCN=C(N)N)NC1=O (H-YGGF[Pen]RRIRPC-NH2; disulfide 5-11)	–	> 6000	0.522	1.26	–
CC[C@H](C)[C@@H]1NC(=O)[C@H](CCCNC(=N)N)NC(=O)[C@H](CCCNC(=N)N)NC(=O)[C@@H](NC(=O)[C@H](Cc2ccccc2)NC(=O)CNC(=O)CNC(=O)[C@@H](N)Cc2ccc(O)cc2)CSSC[C@@H](C(N)=O)NC(=O)[C@H](CC(C)C)NC(=O)[C@H](CCCCN)NC(=O)[C@H]2CCCN2C(=O)[C@H](CCCNC(=N)N)NC1=O	–	4100	0.21	2.48	–
CC(C)C[C@H](NC(=O)[C@H](Cc1ccccc1)NC(=O)CNC(=O)CNC(=O)[C@@H](N)Cc1ccc(O)cc1)C(=O)N[C@@H](CCCN=C(N)N)C(=O)N[C@@H](CCCN=C(N)N)C(=O)N[C@@H]1CSSC[C@@H](C(=O)N[C@@H](CCCCN)C(=O)O)NC(=O)[C@@H](CCCCN)NC(=O)[C@@H]2CCCN2C(=O)[C@@H](CCCN=C(N)N)NC1=O	56	–	–	–	–
CC[C@H](C)[C@@H]1NC(=O)[C@H](CCCNC(=N)N)NC(=O)[C@H](CCCNC(=N)N)NC(=O)[C@@H](NC(=O)[C@H](Cc2ccccc2)NC(=O)CNC(=O)CNC(=O)[C@@H](N)Cc2ccccc2)CSSC[C@@H](C(N)=O)NC(=O)[C@@H]2CCCN2C(=O)[C@H](CCCNC(=N)N)NC1=O (H-FGGFCRRIRPC-NH2; disulfide 5-11)	–	> 3000	15.1	61.2	–
CC[C@H](C)[C@@H]1NC(=O)[C@H](CCCN=C(N)N)NC(=O)[C@H](CCCN=C(N)N)NC(=O)[C@@H](NC(=O)[C@H](Cc2ccccc2)NC(=O)CNC(=O)CNC(=O)[C@@H](N)Cc2ccc(O)cc2)CSSC[C@@H](C(=O)N[C@@H](CCCCN)C(N)=O)NC(=O)[C@H](CCCN=C(N)N)NC1=O (H-YGGFCRRIRCK-NH2; disulfide 5-10)	–	> 3000	0.593	4.26	–
